Experimental data taken from ChEMBL document CHEMBL2203005 (Bioorg Med Chem, 2012).

How the values were obtained:
[1] = biological target: NAD(P)H dehydrogenase [quinone] 1 (Mus musculus) (UniProt Q64669); assay: Induction of quinone reductase-1 activity in mouse Hepa-1c1c7 cells after 48 hrs by MTT assay; type: cell-based
Outline: (§1)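 Hepa 1c1c7 murine hepatoma cells exposed to compound (max 50 μM) for 48 h in 96-well format, then permeabilized with digitonin. QR1 activity read as NADPH-dependent menadiol-mediated MTT reduction to formazan, absorbance 595 nm; crystal violet total-protein assay in parallel. CD = concentration doubling activity, determined only where induction ratio > 2. Three independent experiments in duplicate; 4′-bromoflavone positive control.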

[2] = biological target: NAD(P)H dehydrogenase [quinone] 1 (Mus musculus) (UniProt Q64669); assay: Induction of quinone reductase-1 activity in mouse BPrc1 cells after 48 hrs by MTT assay; type: cell-based
[3] = biological target: NAD(P)H dehydrogenase [quinone] 1 (Mus musculus) (UniProt Q64669); assay: Induction of quinone reductase-1 activity in mouse TAOc1BPrc1 cells after 48 hrs by MTT assay; type: cell-based
HEK293 = assay: Inhibition of TNFalpha-induced NF-kappaB activity expressed in HEK293 cells at 50 uM by luciferase reporter gene assay; type: cell-based; conditions: Homo sapiens
[4] = biological target: T1, Nitric oxide synthase, inducible (Mus musculus, UniProt P29477); assay: Inhibition of LPS-induced iNOS activity in mouse RAW 264.7 cells assessed as inhibition of NO production pretreated with compound for 30 mins before LPS challenge after 24 hrs by Griess reagent method; type: cell-based
T1 sequence (P29477 whole entry): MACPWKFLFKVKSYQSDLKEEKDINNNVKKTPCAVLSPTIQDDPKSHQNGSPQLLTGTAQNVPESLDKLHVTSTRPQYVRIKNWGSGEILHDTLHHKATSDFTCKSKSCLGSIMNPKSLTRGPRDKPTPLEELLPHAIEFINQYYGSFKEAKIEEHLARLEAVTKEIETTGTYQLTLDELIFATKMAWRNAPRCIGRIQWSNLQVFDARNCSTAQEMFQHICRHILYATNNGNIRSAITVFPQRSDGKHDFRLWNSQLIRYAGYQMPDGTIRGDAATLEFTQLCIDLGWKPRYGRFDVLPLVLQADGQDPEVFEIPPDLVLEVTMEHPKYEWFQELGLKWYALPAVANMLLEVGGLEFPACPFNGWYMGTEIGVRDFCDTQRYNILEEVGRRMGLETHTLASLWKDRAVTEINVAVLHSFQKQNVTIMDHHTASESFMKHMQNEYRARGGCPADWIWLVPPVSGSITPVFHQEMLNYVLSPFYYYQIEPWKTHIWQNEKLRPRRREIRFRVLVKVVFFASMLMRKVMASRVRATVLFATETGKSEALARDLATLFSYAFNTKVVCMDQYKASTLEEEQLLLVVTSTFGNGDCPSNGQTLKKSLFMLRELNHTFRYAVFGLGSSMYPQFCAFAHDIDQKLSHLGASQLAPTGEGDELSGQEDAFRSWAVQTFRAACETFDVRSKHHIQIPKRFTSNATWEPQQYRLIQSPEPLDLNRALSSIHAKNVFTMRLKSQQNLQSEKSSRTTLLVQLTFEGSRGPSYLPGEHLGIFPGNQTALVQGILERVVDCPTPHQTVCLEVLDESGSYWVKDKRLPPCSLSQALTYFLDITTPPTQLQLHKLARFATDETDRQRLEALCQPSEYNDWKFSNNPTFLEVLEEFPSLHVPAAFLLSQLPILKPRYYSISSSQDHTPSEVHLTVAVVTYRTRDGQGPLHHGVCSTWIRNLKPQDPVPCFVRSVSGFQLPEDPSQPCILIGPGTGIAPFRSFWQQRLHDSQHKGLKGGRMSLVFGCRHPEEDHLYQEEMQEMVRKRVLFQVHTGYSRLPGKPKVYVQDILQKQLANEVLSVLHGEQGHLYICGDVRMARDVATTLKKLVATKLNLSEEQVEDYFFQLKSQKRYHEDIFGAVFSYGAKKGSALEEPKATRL

Aromatase [5] = biological target: T2, Aromatase (Homo sapiens, UniProt P11511)
T2 sequence (P11511 whole entry): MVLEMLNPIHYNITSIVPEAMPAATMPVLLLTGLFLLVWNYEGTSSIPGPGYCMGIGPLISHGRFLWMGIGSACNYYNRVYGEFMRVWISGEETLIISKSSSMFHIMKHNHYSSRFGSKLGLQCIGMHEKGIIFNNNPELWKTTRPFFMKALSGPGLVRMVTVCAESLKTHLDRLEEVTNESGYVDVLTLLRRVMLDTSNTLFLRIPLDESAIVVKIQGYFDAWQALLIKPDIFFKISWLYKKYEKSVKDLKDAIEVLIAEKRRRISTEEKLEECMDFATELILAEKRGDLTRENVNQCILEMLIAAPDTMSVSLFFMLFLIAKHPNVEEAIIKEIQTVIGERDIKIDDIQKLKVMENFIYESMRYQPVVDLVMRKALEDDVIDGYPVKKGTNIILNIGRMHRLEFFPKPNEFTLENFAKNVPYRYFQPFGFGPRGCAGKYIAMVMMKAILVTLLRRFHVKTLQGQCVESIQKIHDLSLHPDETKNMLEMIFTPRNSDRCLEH

Aromatase [6] = biological target: T2, Aromatase; conditions: 0.5 h, read-out: INH
[7] = biological target: T3, Nitric oxide synthase, inducible (Mus musculus) (UniProt P29477); assay: Inhibition of LPS-induced iNOS activity in mouse RAW 264.7 cells assessed as inhibition of NO production at 50 uM pretreated with compound for 30 mins before LPS challenge after 24 hrs by Griess reagent method; type: cell-based
T3 sequence (whole entry): T1 sequence (P29477 whole entry)

[8] = Inhibition of TNFalpha-induced NF-kappaB activity expressed in HEK293 cells by luciferase reporter gene assay; type: cell-based; conditions: Homo sapiens
[9] = biological target: NAD(P)H dehydrogenase [quinone] 1 (Mus musculus) (UniProt Q64669); assay: Induction of quinone reductase-1 activity in mouse Hepa-1c1c7 cells assessed as induction ratio after 48 hrs by MTT assay relative to control; type: cell-based; outline: as §1

NAD(P)H dehydrogenase [quinone] 1 (Mus musculus), sequence (Q64669 whole entry): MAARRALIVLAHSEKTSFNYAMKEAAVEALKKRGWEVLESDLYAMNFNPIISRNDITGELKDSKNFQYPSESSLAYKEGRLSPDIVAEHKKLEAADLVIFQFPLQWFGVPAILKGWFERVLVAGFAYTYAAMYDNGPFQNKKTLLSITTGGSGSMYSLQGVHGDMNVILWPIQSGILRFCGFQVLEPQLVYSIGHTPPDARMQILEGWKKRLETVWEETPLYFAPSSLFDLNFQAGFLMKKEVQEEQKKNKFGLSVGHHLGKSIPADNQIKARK

Cc1c(Cl)cccc1-c1nsc(-c2cccc(Cl)c2C)n1
CD [1]: > 50 µM

COc1cccc(-c2csc(-c3cccc(Cl)c3Cl)n2)c1
CD [1]: > 50 µM | CD [2]: > 50 µM

COc1cccc(-c2nsc(-c3cccc(OC)c3)n2)c1
CD [2]: > 50 µM

COc1cccc(-c2csc(-c3cccc(Cl)c3C)n2)c1
CD [1]: > 50 µM | CD [2]: > 50 µM

Fc1ccccc1-c1nc(-c2ccccc2)ns1
CD [3]: 0.1 µM

CCCCc1ccc(-c2nc(-c3ccccc3)cs2)cc1
CD [1]: > 50 µM | CD [2]: > 50 µM

COc1cccc(-c2noc(-c3cccc(OC)c3)n2)c1
CD [2]: > 50 µM

CCCCc1ccc(-c2nc(-c3cccc(OC)c3)cs2)cc1
CD [1]: > 50 µM | CD [2]: > 50 µM

Fc1ccccc1-c1nsc(-c2ccccc2)n1
CD [2]: > 50 µM

Fc1ccccc1-c1nsc(-c2ccccc2F)n1
inhibition (HEK293): 40.7% | IC50 [4]: > 50 µM | IC50 (Aromatase [5]): > 50 µM | inhibition at 50 µM (Aromatase [6]): 53.2% | inhibition [7]: 12.9% | IC50 [8]: > 50 µM

COc1cccc(-c2csc(-c3cccc(Br)c3)n2)c1
CD [1]: > 50 µM | CD [2]: > 50 µM

COc1cccc(-c2csc(-c3ccccc3)n2)c1
inhibition (HEK293): 64% | IC50 [4]: 45.3 µM | IC50 (Aromatase [5]): > 50 µM | inhibition at 50 µM (Aromatase [6]): 27.1% | inhibition [7]: 62% | IC50 [8]: 31.6 µM

Brc1cccc(-c2nc(-c3ccccc3)cs2)c1
CD [2]: > 50 µM

FC(F)(F)c1ccccc1-c1nc(-c2ccccc2)cs1
CD [1]: > 50 µM | CD [2]: > 50 µM

COc1cccc(-c2csc(-c3cccc(OC)c3)n2)c1
IC50 [4]: > 50 µM | IC50 (Aromatase [5]): > 50 µM | IC50 [8]: 20.3 µM

Cc1ccc(Cl)cc1-c1nsc(-c2ccc(Cl)cc2C)n1
Ratio [9]: 4.9 | CD [1]: 0.44 µM

COc1cccc(-c2csc(-c3cccc(OC)c3F)n2)c1
CD [1]: > 50 µM | CD [2]: > 50 µM

Cc1ccc(Br)cc1-c1nsc(-c2ccc(Br)cc2C)n1
Ratio [9]: 2.3 | CD [1]: > 50 µM

Cc1ccc(-c2nc(-c3ccccc3)cs2)c(Br)c1
CD [2]: > 50 µM

COc1cccc(-c2csc(-c3cccc(F)c3F)n2)c1
CD [2]: > 50 µM

COc1cccc(-c2csc(-c3ccc(C)cc3Br)n2)c1
CD [2]: > 50 µM

Clc1cccc(Cl)c1-c1nc(-c2ccccc2)cs1
CD [2]: > 50 µM

COc1cccc(-c2nc(-c3ccccc3)cs2)c1
IC50 [4]: > 50 µM | IC50 (Aromatase [5]): > 50 µM | CD [2]: > 50 µM | inhibition at 50 µM (Aromatase [6]): 35.5% | IC50 [8]: 2.7 µM

COc1cccc(-c2csc(-c3cc(OC)ccc3F)n2)c1
CD [1]: > 50 µM | CD [2]: > 50 µM

c1ccc(-c2nsc(-c3ccccc3)n2)cc1
IC50 [4]: > 50 µM | CD [2]: > 50 µM | inhibition at 50 µM (Aromatase [6]): 60.2% | IC50 [8]: 47.7 µM

Cc1c(Cl)cccc1-c1nc(-c2ccccc2)cs1
CD [2]: > 50 µM
